Screening results (PubChem BioAssay)
Rce1 inh – blocks yeast Ras-converting enzyme | Q03530 | yeast membranes, quenched prenylated peptide cleavage fluorescence | calls only | hit rate 0.27% among 290,000 | AID 2563;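 active = fall in fluorescence gain of 50% or more versus controls, with final raw signal at or below 3038400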;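 also: plate controls were neutral control wells for no effect and wells lacking membranes for full effect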
Target sequence (Q03530 whole entry, looked up): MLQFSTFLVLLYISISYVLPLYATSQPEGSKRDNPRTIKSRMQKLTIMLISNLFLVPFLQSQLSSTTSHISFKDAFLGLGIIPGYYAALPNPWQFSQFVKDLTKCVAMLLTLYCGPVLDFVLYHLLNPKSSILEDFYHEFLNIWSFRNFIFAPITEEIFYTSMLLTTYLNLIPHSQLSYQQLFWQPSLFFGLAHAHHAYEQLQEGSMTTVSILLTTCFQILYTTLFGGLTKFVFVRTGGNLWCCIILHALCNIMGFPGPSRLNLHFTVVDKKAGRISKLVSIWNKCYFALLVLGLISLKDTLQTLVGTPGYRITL
Pemphigus Ab inh – blocks pemphigus antibody binding to human desmoglein-3. binding (percent of control), % at 10 µM. P32926. AID 588358. DSG3-coupled beads, scFv-anti-DSG3-GFP binding, flow cytometry; stronger effect = lower value. hit rate 0.48% among 310,000;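 active = binding more than 3 SD below its plate's average and above zero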
core dimer inh – HCV core protein dimerization inhibition. TR-FRET GST/Flag-core106 dimerization, 1536-well. inhibition, % at 5 µM. hit rate 0.33% among 300,000;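 active = inhibition above the mean of all tested compounds plus 3 SD, set per screening campaign, cut at about 45% in these data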
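Assay system: tagged HCV core106 pair (GST and Flag); medium: KF-containing HEPES buffer, pH 7.45, DTT, CHAPS, BSA; also added: Eu donor and XL665 acceptor anti-tag antibodies; dosing: 5 µM single dose; timing: compound-protein-antibody incubation 4 h at 22.5 °C; signal: TR-FRET 671 and 617 nm emission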
Tb MetRS inh – Trypanosoma brucei MetRS inhibition. inhibition, % at 11.9 µM. purified T. brucei MetRS, ATP depletion, Kinase-Glo luminescence. hit rate 0.4% among 360,000. AID 624268;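 active = inhibition above a per-plate cutoff of the control wells' mean inhibition plus 3 SD, cut at about 5.5% in these data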;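 also: 0% = DMSO wells median and 100% = median of wells with control inhibitor compound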
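Material: parasite MetRS enzyme / Replication: singlicate, one well per compound / Signal: luminescence of leftover ATP / Schedule: 2 h aminoacylation at 25 °C after 15 min preincubation / Medium: HEPES-MgCl2-KCl buffer plus DTT, spermine, BSA, pyrophosphatase / Doses: 11.9 µM single point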
NadD inh – blocks S. aureus nicotinate mononucleotide adenylyltransferase. purified NadD enzyme, colorimetric absorbance read-out. inhibition, % at 20 µM. hit rate 0.78% among 360,000. AID 602399; in the data active = inhibition above about 26%
NadD conf – confirmation of Staphylococcus aureus NadD inhibitors. hit rate 13% among 2,000. shares compounds with NadD inh. purified S. aureus NadD, colorimetric enzyme assay. inhibition, % at 20 µM. AID 624309; in the data active = inhibition mostly above about 42%, no sharp cut-off; inactive = mostly below about 42%
An asterisk follows results filed as active; i = inactive; . = not tested or not shown. Sampled rows, rich in hits. Any-hit rate of the full collection: about 1.9%.

SMILES	Rce1 inh	Pemphigus Ab inh	core dimer inh	Tb MetRS inh	NadD inh	NadD conf
COc1cccc(N2[C@@H](CC(=O)O)c3cc(C(F)(F)F)ccc3S2(=O)=O)c1	i	101.0	-2.5	-0.2	48.8*	51.5*
COC(=O)C(NC(=O)CCC(=O)NC(C(=O)OC)c1ccccc1)c1ccccc1 (configuration not stated)	i	101.9	-15.3	-0.2	-4.4	.
Cn1ncc(Br)c1C(=O)N/N=C/c1cccc(OC2CSC2)c1	i	98.8	3.0	-0.5	-6.8	.
COc1cccc(-c2noc(Cn3nc(C(=O)O)c4ccccc4c3=O)n2)c1	.	109.3	0.4	-0.4	-2.7	.
COC/C=C/C1=CC2=CC(=O)C(C)(OC(=O)c3cnc4ccccc4n3)C(=O)C2=CN1c1ccccc1 (configuration not stated)	i	.	28.1	.	.	.
O=c1/c(=C\c2ccc(O)cc2)sc2n1C(c1ccccc1)C(c1ccccc1)=NN=2 (configuration not stated)	i	102.1	35.2	0.3	39.1*	56.8*
CCn1ncc(-c2csc(N)n2)c1C	i	123.8	3.1	-0.3	-2.2	.
O=C(CSc1nc2c(cnn2-c2ccc(F)cc2)c(=O)[nH]1)N1N=C(c2cccs2)CC1c1ccc(F)cc1 (configuration not stated)	.	.	.	0.0	53.5*	0.6
Cc1cc(-c2csc(N)n2)c(C)n1C	i	72.8*	-2.8	0.5	74.6*	-7.5
O=c1cc(CO)oc(CN2CCN(Cc3ccccc3)CC2)c1O	i	102.8	-3.2	-0.2	5.2	.
O=C1Cc2c(-c3ccccc3)cc(-c3cccc(Cl)c3)nc2-c2ccccc2N1	.	88.1	.	-0.6	37.1*	1.8
S=C(NCc1ccco1)Nc1ccc(Cl)cc1Cl	i	111.6	1.0	-0.1	0.3	.
CC(C)Cc1nnc(NC(=O)CCC(=O)N2CCN(c3ccc(Cl)cc3)CC2)s1	i	.	8.4	0.6	-3.5	.
CCOc1cc(/C=N/NC(=O)CNc2ccc(C)cc2)ccc1OC(=O)c1ccccc1	i	95.4	25.9	-0.6	32.5*	12.5
CN(C)c1ccc(Sc2nnc(NC(=O)Nc3ccc(Cl)cc3Cl)s2)cc1	i	94.9	5.8	0.7	39.1*	6.6
COc1ccc(NC(=O)CN2C(=O)NC3(CCCC3)C2=O)cc1Cl	i	115.8	0.7	-0.2	-2.5	.
COCCn1c(=NC(=O)c2cc(-c3cccs3)nc3ccccc23)sc2cc(S(N)(=O)=O)ccc21	i	86.2	-30.6	-0.7	51.9*	56.7*
Cc1cccc(N2CCN(C(=O)/C=C/c3cccs3)CC2C)c1 (configuration not stated)	i	126.6	5.8	1.9	0.5	.
O=C(Nc1nc2c(s1)CN(Cc1ccccc1)CC2)c1cccc(S(=O)(=O)N2CCc3ccccc32)c1	i	98.6	-35.2	-0.7	34.0*	14.1
CC(C)[C@H](NC(=O)C1CCN(S(=O)(=O)c2ccccc2)CC1)C(=O)NCc1ccccc1	i	105.2	-21.2	0.0	-1.9	.
CC(C)C[C@H]1CN([C@@H](CC(C)C)CN2CCC[C@H]2CN2C(=O)C(=O)NC[C@@H]2Cc2ccc(O)cc2)C(=O)C(=O)N1CC1CCCCCC1	.	.	.	-0.6	30.1*	21.0
O=c1c2c3nc4ccccc4nc3n(Cc3ccccc3)c2ncn1Cc1ccco1	.	98.7	.	-0.6	39.1*	14.1
COc1ccccc1N1CCN(c2ccc3c(c2)S(=O)(=O)c2cccc(C(=O)NCc4cccc(F)c4)c2C3=O)CC1	.	.	.	-1.0	30.9*	18.4
CCN(CC)S(=O)(=O)c1ccc(Cl)c(OC)c1	i	118.2	0.7	-1.1	3.8	.
O=C(N/N=C/c1coc2ccccc2c1=O)c1cn(-c2ccccc2)nc1-c1ccccc1	i	90.2	27.6	-0.5	36.4*	19.9
SMILES	Rce1 inh	Pemphigus Ab inh	core dimer inh	Tb MetRS inh	NadD inh	NadD conf
O=C(Nc1ccccc1Cl)Nc1ccnn1C1CCN(C(=O)CCN2CCCO2)CC1	i	106.9	2.7	-0.1	-4.7	.
CC(C)=CCC/C(C)=C/CNC(=O)C[C@H]1C[C@H](C(=O)N2CCOCC2)[C@@]2(CCC3CCCC3)c3[nH]c4cc(-c5ccco5)ccc4c3CCN2C1=O	.	92.0	.	-0.1	45.9*	11.5
COC(=O)c1ccc(C23CC4(C2)[C@H](CN(CC2CCCCC2)[C@@H]4c2ccccc2)C3c2ccc(Cl)nc2)cc1 (some centres not stated)	i	97.4	-9.9	-0.1	35.0*	9.4
CCn1c2ccccc2c2cc(N=C3SC(CC(=O)Nc4ccccc4)C(=O)N3C)ccc21 (configuration not stated)	i	.	19.1	0.1	30.7*	19.1
Cc1ccc(OCC(=O)N/N=C/c2cccn2C)cc1C	i	107.5	-1.2	0.4	2.9	.
CC(C)C[C@H]1CN([C@@H](Cc2ccc(O)cc2)CN2CCC[C@@H]2CN2C(=S)NC[C@@H]2Cc2ccccc2)C(=S)N1CCc1ccccc1	.	.	.	-0.6	31.8*	9.4
O=C1N[C@@H](Cc2c[nH]c3ccccc23)COC(=O)[C@@H](Cc2ccc(F)cc2)C/C=C\C[C@H]1CC(=O)N(CCO)Cc1ccccc1	.	.	.	-0.4	3.2	.
CCc1cc(C(=O)Nc2cc(S(=O)(=O)N(C)C)ccc2C)sc1C	i	100.6	3.2	-1.0	-6.1	.
CCOC(=O)c1c(NC(=O)Cn2nc(C(=O)O)c3ccccc3c2=O)sc2c1CCC(C)C2 (configuration not stated)	i	99.2	8.7	-0.6	33.2*	12.1
Cc1c(CCCC(=O)O)sc(N)c1C(=O)c1cccc(C(F)(F)F)c1	i	100.0	-17.9	-0.1	4.0	.
O=C(NC(=S)Nc1ccccc1N1CCCC1)c1ccc(-c2cccc([N+](=O)[O-])c2)o1	i	101.5	15.4	-0.2	31.9*	2.9
O=C(Cc1cccs1)Nc1ccc(N2CCOCC2)cc1	i	61.1	41.9	-1.6	-1.5	.
Cc1nc(N2CCN(c3ccccn3)CC2)c2c(C)c(C(=O)Nc3ccc(Br)cc3C)sc2n1	i	.	28.7	0.6	30.1*	5.4
CCOc1ccc(C(=O)Nc2cc(NC(=O)c3ccc(OCC)c(Cl)c3)cc(C(=O)O)c2)cc1Cl	i	98.4	.	-0.5	30.2*	13.2
CC(C)c1ccc(NC(=O)COc2ccc(S(=O)(=O)N3CCOCC3)cc2)cc1	i	89.5	3.2	-1.0	45.5*	0.6
COc1ccccc1CNC(=O)c1cc(-c2ccncc2)nc2c(Cl)cccc12	i	98.4	0.9	-0.3	12.2	.
CCC1(CC)NC(=S)NC1=S	.	93.4	.	-0.1	0.1	.
Cc1ccc(SCC(=O)N(C)C2CCS(=O)(=O)C2)cc1 (configuration not stated)	i	99.8	-9.7	0.7	8.0	.
O=C(CSc1ncnc2scc(-c3ccccc3)c12)N1CCN(Cc2ccc3c(c2)OCO3)CC1	i	119.6	-39.7	-0.5	38.3*	15.3
